Compounds with a hit are over-represented: about 3.5% of the library has one in this group of screens.
RGS4 act: RGS4 potentiation or activation | HEK293 M3R/inducible RGS4, carbachol calcium flux Fluo4; hits give low values | B-score at 10 µM | 310,000 compounds, 0.92% hits | AID 463111;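 active means B-score of the integrated calcium signal more than 4 SD below the library mean, with starting fluorescence not abnormally high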;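 further: negative B-score means reduced calcium response which marks RGS4 activation or potentiation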
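System: HEK293 FlpIn-TREx cells, stable M3R, doxycycline-inducible RGS4. Timing: overnight RGS4 induction, 30 min dye load 37 °C, 20 min compound RT. Also added: carbachol, ECmax concentration. Measured by: Fluo4 fluorescence kinetic imaging of calcium. Evaluation: integrated calcium ratio converted to B score.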
MrgX1 allo act: allosterically activates human MrgX1 receptor signaling. Q96LB2. MrgX1-HEK293, Fluo-4 calcium flux, FDSS; hits give high values. B-score at 10 µM. 310,000 compounds, 0.63% hits;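 active means plate-corrected calcium response at least 3 library SD above typical, normal starting fluorescence, not activating the receptor alone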;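 further: compound read alongside a low EC10 to EC30 dose of BAM8-22 agonist; peak minus trough fluorescence over baseline measured at the second addition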
Target sequence (Q96LB2 whole entry, looked up): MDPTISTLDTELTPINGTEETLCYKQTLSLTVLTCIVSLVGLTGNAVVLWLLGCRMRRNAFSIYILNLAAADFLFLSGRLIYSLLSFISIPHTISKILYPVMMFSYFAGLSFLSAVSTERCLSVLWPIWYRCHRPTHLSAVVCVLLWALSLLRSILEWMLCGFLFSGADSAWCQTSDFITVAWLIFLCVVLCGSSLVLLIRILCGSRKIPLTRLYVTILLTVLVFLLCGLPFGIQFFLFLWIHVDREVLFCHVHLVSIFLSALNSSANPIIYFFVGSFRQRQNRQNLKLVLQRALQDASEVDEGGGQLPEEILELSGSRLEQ
RGS4 block: inhibitors of human RGS4; P49798; HEK293 M3R/RGS4 inducible, Fluo-4 calcium flux; hits give high values; triggered by carbachol at its EC20; B-score at 10 µM; 310,000 compounds, 0.45% hits; AID 463165;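 active means B-score, a plate-corrected calcium signal, over three deviations above library mean, with baseline fluorescence within five deviations of library mean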;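 further: RGS4 expression induced by doxycycline in cells with stable M3 receptor; B-score is computed from the integrated fluorescence ratio over baseline after carbachol; higher B-score means a larger calcium signal and so more RGS4 inhibition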
Target sequence (P49798 whole entry, looked up): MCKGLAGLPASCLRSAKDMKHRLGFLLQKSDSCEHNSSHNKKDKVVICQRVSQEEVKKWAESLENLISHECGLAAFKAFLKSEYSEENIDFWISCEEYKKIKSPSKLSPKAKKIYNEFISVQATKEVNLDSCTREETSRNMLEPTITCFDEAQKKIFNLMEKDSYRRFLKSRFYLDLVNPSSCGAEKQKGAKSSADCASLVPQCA
MrgX1 antag: antagonists of human MrgX1 receptor. Q96LB2. MRGX1-HEK293 calcium flux, Fluo-4, BAM8-22 antagonism; hits give low values. B-score at 10 µM. 310,000 compounds, 1.3% hits. AID 588676;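 active means calcium-response B-score plate-corrected more than 3 library SD below zero, starting fluorescence within 5 deviations, no agonist response on first addition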;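 further: peak minus trough fluorescence over baseline after final BAM8-22 challenge near maximal dose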
MrgX1 agonist: human MrgX1 receptor agonism, primary screen | MrgX1-HEK293 cells, Fluo-4 calcium fluorescence, agonist mode; hits give high values | B-score at 10 µM | 310,000 compounds, 0.44% hits | AID 588627;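 active means calcium response B-score plate-corrected fluorescence ratio at least 3 library SD, with starting fluorescence B-score inside 5 SD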
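Test system: HEK293 cells stably expressing human MrgX1 receptor; Input: fifteen thousand cells per well; Dosing: compound delivered in addition one of three; Schedule: overnight seeding, then 1 h dark dye loading; Technique: Fluo-4 NW calcium fluorescence; Measure: B-scored fluorescence response ratio; Controls: positive and negative controls per plate.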
MrgX1 antag conf: confirmation of human MrgX1 receptor antagonists; shares compounds with MrgX1 antag; MrgX1-HEK293, BAM8-22 calcium flux, Fluo-4; hits give low values; remaining BAM8-22 calcium response % of control (hits give low values), % at 10 µM; 2,300 compounds, 19% hits;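 active means remaining agonist calcium response no higher than 100% minus 3 SD of agonist-only control wells, with starting fluorescence near control levels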;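 further: agonist BAM8-22 given at a near maximal EC90 to ECmax level; peak minus minimum fluorescence divided by baseline after agonist addition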
HEK293 Ca flux: MrgX1 antagonist counter-screen hit in parental HEK293 cells | shares compounds with MrgX1 antag | Fluo-4 calcium fluorescence, FDSS | fluorescence ratio F(max-min)/F0 at 10 µM | 4,000 compounds, 2% hits;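 active means duplicate-averaged calcium fluorescence ratio at least three times the standard deviation of buffer wells, a nonspecific response in parental cells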
HEK293 Ca counter: activity in parental HEK293 cells without MrgX1 | shares compounds with MrgX1 antag | parental HEK293 calcium flux, Fluo-4 fluorescence ratio; hits give high values | fluorescence ratio F(max-min)/F0 at 10 µM | 4,000 compounds, 0.4% hits;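 active means calcium fluorescence ratio, averaged over duplicates, at least 3 SD of the buffer-well ratio, meaning a nonspecific response in receptor-free cells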;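 further: untransfected parental HEK293 lacking MrgX1 used as counterscreen for MrgX1 allosteric activators; fluorescence change taken during the second addition on a kinetic imager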
HEK293 Ca cntr2: MrgX1 activator counter-screen hit in parental HEK293 cells; fluorescence ratio F(max-min)/F0 at 10 µM; shares compounds with MrgX1 antag; Fluo-4 calcium fluorescence (FDSS); hits give high values; 4,000 compounds, 8.7% hits;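 active means calcium fluorescence ratio at least three times the spread of buffer wells, meaning a non-specific response in parental cells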
An asterisk follows results filed as active.

For CCN1/C(=C/c2ccc3ccccc3[n+]2CC)C=Cc2ccccc21 the results were RGS4 act -9.2*, MrgX1 allo act inactive, RGS4 block inactive, MrgX1 antag -13*, MrgX1 agonist inactive and MrgX1 antag conf inactive.
`Cc1ccc(NC(=O)NC2CCCc3ccccc32)cc1` (stereo unspecified) gave RGS4 act inactive, MrgX1 allo act inactive, RGS4 block inactive, MrgX1 antag -5.3*, MrgX1 agonist inactive, MrgX1 antag conf inactive, HEK293 Ca flux inactive, HEK293 Ca counter inactive and HEK293 Ca cntr2 inactive.
NC(=O)CSc1nnc(Cc2ccc3c(c2)OCO3)n1C1CCCCC1 was read as RGS4 act inactive, MrgX1 allo act inactive, RGS4 block inactive, MrgX1 antag -4.6*, MrgX1 agonist inactive, MrgX1 antag conf inactive, HEK293 Ca flux inactive, HEK293 Ca counter inactive and HEK293 Ca cntr2 55*.
COc1c(C)cc(C(=O)C2CCCN(C(=O)c3cc(C4CC4)[nH]n3)C2)cc1C (stereo unspecified) was read as RGS4 act inactive, MrgX1 allo act inactive, RGS4 block inactive, MrgX1 antag inactive and MrgX1 agonist inactive.
`CC(C)[C@H](NC(=O)[C@@H]1Cc2ccccc2CN1)C(=O)Nc1ccc2c(c1)OCO2` gave RGS4 act inactive, MrgX1 allo act inactive, RGS4 block inactive, MrgX1 antag inactive and MrgX1 agonist inactive.
`CCOC(=O)Cc1csc(NC(=S)NC(=O)c2ccc([N+](=O)[O-])cc2)n1` gave RGS4 act inactive, MrgX1 allo act inactive, RGS4 block inactive, MrgX1 antag inactive and MrgX1 agonist inactive.
`CCCn1nc2cc(C(=O)NCc3ccc(OC)cc3)ccc2c1OCC` gave RGS4 act inactive, MrgX1 allo act inactive, RGS4 block inactive, MrgX1 antag -5*, MrgX1 agonist inactive, MrgX1 antag conf inactive, HEK293 Ca flux inactive, HEK293 Ca counter inactive and HEK293 Ca cntr2 inactive.
`Cc1cccc(C)c1NC(=O)NN=C1CCCCC1` gave RGS4 act inactive, MrgX1 allo act inactive, RGS4 block inactive, MrgX1 antag inactive and MrgX1 agonist inactive.
Screening COc1ccc(-n2c3c(cc(C(=O)N4CCC(C)CC4)c2=O)C(=O)CC(C)(C)C3)cc1 returned RGS4 act inactive, MrgX1 allo act inactive, RGS4 block inactive, MrgX1 antag inactive and MrgX1 agonist inactive.
Screening Cc1ccc(-c2csc3ncnc(NCCC(=O)O)c23)cc1 returned RGS4 act inactive, MrgX1 allo act inactive, RGS4 block inactive, MrgX1 antag inactive and MrgX1 agonist inactive.
`Cc1ccc2c(C)c(C(=O)N(C)C(C)c3ccon3)oc2c1C` (stereo unspecified) gave RGS4 act inactive, MrgX1 allo act inactive, RGS4 block inactive, MrgX1 antag inactive and MrgX1 agonist inactive.
For O=c1c2ccccc2nc2c3ccccc3c3nncn3n12 the results were RGS4 act inactive and RGS4 block inactive.
Cc1ccnc2nc(C(=O)OCC(=O)NCCc3ccccc3)nn12 was read as RGS4 act inactive, MrgX1 allo act inactive, RGS4 block inactive, MrgX1 antag inactive and MrgX1 agonist inactive.
For O=C1CC(N2CCSCC2)C(=O)N1c1cccc(Br)c1 (stereo unspecified) the results were RGS4 act inactive, MrgX1 allo act inactive, RGS4 block inactive, MrgX1 antag -9.1*, MrgX1 agonist inactive, MrgX1 antag conf inactive, HEK293 Ca flux inactive, HEK293 Ca counter inactive and HEK293 Ca cntr2 inactive.
For Cc1sc2nc(SCC(=O)N3CCCC3)[nH]c(=O)c2c1C the results were RGS4 act inactive, MrgX1 allo act inactive, RGS4 block inactive, MrgX1 antag inactive and MrgX1 agonist inactive.
Screening CCN(CC)c1ccc(/C=C/c2cc(-c3ccccc3)c3ccccc3n2)cc1 returned RGS4 act inactive, MrgX1 allo act inactive, RGS4 block inactive, MrgX1 antag -15*, MrgX1 agonist inactive, MrgX1 antag conf inactive, HEK293 Ca flux 0.065*, HEK293 Ca counter inactive and HEK293 Ca cntr2 inactive.
For Cc1ccc(S(=O)(=O)CCc2nc3ccccc3[nH]2)cc1C the results were RGS4 act inactive, MrgX1 allo act inactive, RGS4 block inactive, MrgX1 antag -4.7*, MrgX1 agonist inactive, MrgX1 antag conf inactive, HEK293 Ca flux inactive, HEK293 Ca counter inactive and HEK293 Ca cntr2 inactive.
`CC(C)c1cc(=O)oc2c3c4c(cc12)CCCN4CCC3` gave RGS4 act inactive, MrgX1 allo act inactive, RGS4 block inactive, MrgX1 antag inactive and MrgX1 agonist inactive.
Screening CCn1cnc2cc(NCc3ccc(C)cc3)ccc21 returned RGS4 act inactive, MrgX1 allo act inactive, RGS4 block inactive, MrgX1 antag -4.6*, MrgX1 agonist inactive, MrgX1 antag conf inactive, HEK293 Ca flux inactive, HEK293 Ca counter inactive and HEK293 Ca cntr2 inactive.
For O=C(Nc1ccccc1F)C(=O)c1cn(CC(=O)N2CCCCC2)c2ccccc12 the results were RGS4 act inactive, MrgX1 allo act inactive, RGS4 block inactive, MrgX1 antag -5*, MrgX1 agonist inactive, MrgX1 antag conf inactive, HEK293 Ca flux inactive, HEK293 Ca counter inactive and HEK293 Ca cntr2 inactive.
Cc1ccc(CN2CCN(C(=O)c3ccncc3)CC2)cc1 was read as RGS4 act inactive, MrgX1 allo act inactive, RGS4 block inactive, MrgX1 antag -4.7*, MrgX1 agonist inactive, MrgX1 antag conf inactive, HEK293 Ca flux inactive, HEK293 Ca counter inactive and HEK293 Ca cntr2 inactive.
Screening O=C(O)Cc1sc(NC2CCCCC2)nc1-c1ccc(Cl)cc1 returned RGS4 act inactive, MrgX1 allo act inactive, RGS4 block inactive, MrgX1 antag -9.6*, MrgX1 agonist inactive, MrgX1 antag conf 82%*, HEK293 Ca flux inactive, HEK293 Ca counter inactive and HEK293 Ca cntr2 inactive.
